Assay results collected from several papers.
Target: Serine/threonine-protein kinase OSR1 (OXSR1, Homo sapiens, UniProt O95747)

Structure (SMILES) | assay | conditions | remaining binding
CO[C@H]1CC[C@H](CNc2ccc(S(=O)(=O)NC(=O)c3ccc(N4CCN(CC5=C(c6ccc(Cl)cc6)CC(C)(C)CC5)CC4)cc3Oc3cnc4[nH]ccc4c3)cc2[N+](=O)[O-])CC1 | cell-free assay, competition with immobilised ligand | 1 µM | 76%
Nc1ncc2c(n1)-c1c([nH]c3ccc(C#CC4CC4)cc13)CCCC2 | binding, competition with immobilised ligand | 1 µM | 86%
N[C@@H]1CCN(c2nccc(-c3cnn4ncccc34)n2)C1 | binding | 1 µM | 100%
COc1cnc(Nc2cccc(S(N)(=O)=O)c2)nc1N1CCN(c2ccccc2)CC1 | binding, competition with immobilised ligand | 1 µM | 90%
O=C(Nc1c[nH]nc1C(=O)NC1CCNCC1)c1cc(F)cc(F)c1 | binding, competition with immobilised ligand | 1 µM | 100%
Cc1cnc(Nc2ccc(C(=O)N3CCC(N4CCCC4)CC3)cc2)nc1-c1cc2ccccc2s1 | binding, competition with immobilised ligand | 1 µM | 81%
C[C@H](c1ccc(F)cc1)N(Cc1cccc(C(=O)O)c1)C(=O)c1cnc2ccccc2c1 | cell-free assay, competition with immobilised ligand | 1 µM | 100%
CCN1CCN(Cc2ccc(C(=O)Nc3ccc(C)c(Oc4ccc5c(c4)CC(=O)N5)c3)cc2C(F)(F)F)CC1 | binding, competition with immobilised ligand | 1 µM | 97%
C[C@@H]1CN(c2cc(-c3nn(C)c4ccc(OC5(C)CC5)cc34)ncn2)C[C@H](C)O1 | cell-free assay, competition with immobilised ligand | 1 µM | 93%
C[C@@H]1CCN(c2nccc(-c3cnn4ncccc34)n2)C1 | binding | 1 µM | 75%
O=C(O)[C@@H]1[C@@H](Cn2nnc3ccccc3c2=O)CC[C@H]1C(=O)c1ccc(OCCC2CCOCC2)cc1 | cell-free assay, competition with immobilised ligand | 1 µM | 100%
CC1CCCN1c1nccc(-c2cnn3ncccc23)n1 (stereo not shown) | binding | 1 µM | 100%
O=C(NCCCN1CCOCC1)c1ccc(Nc2ncc(Cl)c(-c3ccc(Cl)s3)n2)cc1 | binding, competition with immobilised ligand | 1 µM | 79%
COc1ncc2cc3ccccc3nc2c1C#N | cell-free assay, competition with immobilised ligand | 5 µM | 100%
O=C(N[C@H]1CCCCC/C=C\C2C[C@@]2(C(=O)O)NC(=O)[C@@H]2C[C@@H](Oc3ccncc3)CN2C1=O)OC1CCCC1 (stereo partly shown) | binding, competition with immobilised ligand | 1 µM | 75%
CN(c1nccc(-c2cnn3ncccc23)n1)C1CC1 | binding | 1 µM | 100%
CS(=O)(=O)N1CCCC(NC(=O)[C@H](CCC2CCCCC2)NC(=O)c2ccc(CNc3ncnc4c3nnn4-c3ccccc3)cc2)C1 (stereo partly shown) | cell-free assay, competition with immobilised ligand | 0.1 µM | 100%
C=CC(=O)N1CCC(C(=O)NCC(=O)N2CCN(c3nc(-c4cnc(N)nc4C(F)F)nc(N4CCOCC4)n3)CC2)CC1 | binding, competition with immobilised ligand | 1 µM | 100%
CN(CCCC(F)(F)F)c1nccc(-c2cnn3ncccc23)n1 | binding | 1 µM | 100%
CNC(=O)c1ccc(Nc2ncc(C(F)(F)F)c(NCc3nccnc3N(C)S(C)(=O)=O)n2)cc1 | cell-free assay, competition with immobilised ligand | 0.1 µM | 100%
O=C(c1ccc(Nc2ncc(Cl)c(-c3cc4ccccc4s3)n2)cc1)N1CCC(N2CCCC2)CC1 | binding, competition with immobilised ligand | 1 µM | 74%
F[C@@H]1CCN(c2nccc(-c3cnn4ncccc34)n2)C1 | binding | 1 µM | 100%
